In ChEMBL document CHEMBL4229537, “Synthesis and bioactivities evaluation of l-pyroglutamic acid analogues from natural product lead” (Bioorg Med Chem, 2018):
≈ marks a conversion by molar mass, not a printed value.

How the values were obtained:
Bacillus thuringiensis = test: Antibacterial activity against Bacillus thuringiensis at 2 mg/ml after 4 to 10 hrs by filter paper dispersion method; assay type: functional; conditions: read-out: IZ
How it was run: (§1)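 Filter paper diffusion method. Activated bacteria suspended in sterile water, mixed into beef extract peptone medium, and 3 mL poured per 9 cm dish. 5 µL of 2 mg/mL compound applied to 6 mm paper discs in three parallels. Fosfomycin as positive control, solvent as negative control. Dried discs placed on medium and incubated 4-10 h at 37°C. Inhibition zone size and transparency recorded by crisscross method.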

Phytophthora infestans [1] = test: Antifungal activity against Phytophthora infestans assessed as inhibition of zoospore release at 100 ug/ml after 4 hrs relative to control; assay type: functional
How it was run: (§2)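 Zoospore release assay: compounds mixed with zoosporangia, held at 4 °C in darkness for 4 h; screened at 100 µg/mL. Solvent negative, azoxystrobin positive control. Release scored once control release reached 90%. Inhibition (%) = (P0−P1)/P0×100. EC50 determined for compounds exceeding 50% inhibition. Means ± SD of three independent experiments.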

Phytophthora infestans [2] = test: Antifungal activity against Phytophthora infestans assessed as inhibition of zoospore release after 4 hrs; assay type: functional, organism-based; how it was run: as §2
PC-12 = test: Neurotogenic activity in NGF-induced rat PC12 cells assessed as neurite bearing cell levels at 20 uM after 48 hrs by inverted microscopic method (reference value: 0.77 +/- 0.13%); assay type: functional
BV-2 = test: Antiinflammatory activity in mouse BV2 cells assessed as inhibition of LPS-induced nitric oxide production after 24 hrs by Griess assay; assay type: functional, cell-based; conditions: BV-2, 24 h
How it was run: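 BV-2 microglia plated at 1 × 10^5 cells/mL and grown 24 h. Cells pretreated with compound, then stimulated with 1 µg/mL LPS for another 24 h. Quercetin as positive control. Supernatant mixed with Griess reagent and absorbance read at 540 nm. IC50 reported as mean ± SD of three independent experiments.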

[3] = Cytotoxicity against LPS-treated mouse BV2 cells assessed as cell viability after 24 hrs by SRB assay relative to control; assay type: cell-based, BV-2; parameters: concentration or dose not given beside the values; conditions: read-out: Activity
How it was run: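 BV-2 cells pretreated with compound, then exposed to 1 µg/mL LPS for 24 h. Viability measured by SRB assay and expressed as % of control group. Mean ± SD of three independent experiments.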

Bacillus cereus = test: Antibacterial activity against Bacillus cereus at 2 mg/ml after 4 to 10 hrs by filter paper dispersion method; assay type: functional; conditions: read-out: IZ; how it was run: as §1
[4] = system: Pectobacterium carotovorum; test: Antibacterial activity against Erwinia caratovora at 2 mg/ml after 4 to 10 hrs by filter paper dispersion method; assay type: functional; conditions: read-out: IZ; how it was run: as §1
Ralstonia solanacearum = test: Antibacterial activity against Ralstonia solanacearum at 2 mg/ml after 4 to 10 hrs by filter paper dispersion method; assay type: functional; conditions: read-out: IZ
Staphylococcus aureus = test: Antibacterial activity against Staphylococcus aureus at 2 mg/ml after 4 to 10 hrs by filter paper dispersion method; assay type: functional; conditions: read-out: IZ; how it was run: as §1
Phytophthora infestans [5] = test: Potency index, ratio of azoxystrobin EC50 to test compound EC50 for Phytophthora infestans; assay type: functional
Phytophthora infestans [6] = test: Antifungal activity against Phytophthora infestans; assay type: functional, organism-based; how it was run: as §2
[7] = system: Pseudoperonospora cubensis; test: Antifungal activity against Pseudoperonospora cubensis; assay type: functional, organism-based

## CNC(=O)[C@@H]1CCC(=O)N1
Bacillus thuringiensis
  zone of inhibition at 2000 µg/mL: 12 mm
Phytophthora infestans [1]
  inhibition at 100 µg/mL: 1.17%

## CCCCOC(=O)[C@@H]1CCC(=O)N1
Phytophthora infestans [2]
  EC50: 11.2 µg/mL (≈ 60.5 µM)
Phytophthora infestans [1]
  inhibition at 100 µg/mL: 99%

## CCOC(=O)[C@@H]1CCC(=O)N1
Phytophthora infestans [2]
  EC50: 15.2 µg/mL (≈ 97 µM)
Phytophthora infestans [1]
  inhibition at 100 µg/mL: 95.8%

## O=C1CC[C@@H](C(=O)Oc2ccccc2)N1
Phytophthora infestans [2]
  EC50: 19.5 µg/mL (≈ 95.1 µM)
Phytophthora infestans [1]
  inhibition at 100 µg/mL: 98.3%

## COC(=O)[C@@H]1CCC(=O)N1
Phytophthora infestans [1]
  inhibition at 100 µg/mL: 26.1%

## O=C1CC[C@@H](C(=O)Nc2ccc([N+](=O)[O-])cc2)N1
Phytophthora infestans [1]
  inhibition at 100 µg/mL: 47.5%

## C=CCNC(=O)[C@@H]1CCC(=O)N1
PC-12
  Activity: 14.962%
BV-2
  IC50: 9.1 µM
Bacillus thuringiensis
  zone of inhibition at 2000 µg/mL: 11.5 mm
Phytophthora infestans [1]
  inhibition at 100 µg/mL: 49.3%
[3]
  viability at 24 h: 95.4%
Bacillus cereus
  zone of inhibition at 2000 µg/mL: 15 mm

## NNC(=O)[C@@H]1CCC(=O)N1
Bacillus thuringiensis
  zone of inhibition at 2000 µg/mL: 14 mm

## CCN(CC)C(=O)[C@@H]1CCC(=O)N1
[4]
  zone of inhibition at 2000 µg/mL: 12 mm
Phytophthora infestans [1]
  inhibition at 100 µg/mL: 35.8%
Bacillus cereus
  zone of inhibition at 2000 µg/mL: 10 mm

## O=C1CC[C@@H](C(=O)NCCc2c[nH]c3ccccc23)N1
[4]
  zone of inhibition at 2000 µg/mL: 15 mm
Bacillus thuringiensis
  zone of inhibition at 2000 µg/mL: 12 mm
Phytophthora infestans [1]
  inhibition at 100 µg/mL: 21.5%

## COC(=O)c1ccccc1NC(=O)[C@@H]1CCC(=O)N1
Ralstonia solanacearum
  zone of inhibition at 2000 µg/mL: 10 mm
[4]
  zone of inhibition at 2000 µg/mL: 9 mm
Staphylococcus aureus
  zone of inhibition at 2000 µg/mL: 6 mm
Phytophthora infestans [1]
  inhibition at 100 µg/mL: 2.37%
Bacillus cereus
  zone of inhibition at 2000 µg/mL: 6 mm

## O=C1CC[C@@H](C(=O)Oc2cccc3ccccc23)N1
Phytophthora infestans [5]
  Ratio EC50: 7
Phytophthora infestans [2]
  EC50: 1.21 µg/mL (≈ 4.74 µM)
Phytophthora infestans [1]
  inhibition at 100 µg/mL: 98.5%

## C#CCOC(=O)[C@@H]1CCC(=O)N1
Ralstonia solanacearum
  zone of inhibition at 2000 µg/mL: 6 mm

## Nc1ccccc1NC(=O)[C@@H]1CCC(=O)N1
Bacillus thuringiensis
  zone of inhibition at 2000 µg/mL: 11.5 mm
Bacillus cereus
  zone of inhibition at 2000 µg/mL: 5.5 mm

## O=C1CC[C@@H](C(=O)Oc2ccccc2Cl)N1
Phytophthora infestans [2]
  EC50: 14.6 µg/mL (≈ 60.8 µM)
Phytophthora infestans [1]
  inhibition at 100 µg/mL: 98.4%

## O=C1CC[C@@H](C(=O)Oc2ccccc2[N+](=O)[O-])N1
Phytophthora infestans [2]
  EC50: 8.58 µg/mL (≈ 34.3 µM)
Phytophthora infestans [1]
  inhibition at 100 µg/mL: 96.3%

## C=CCOC(=O)[C@@H]1CCC(=O)N1
Bacillus thuringiensis
  zone of inhibition at 2000 µg/mL: 12 mm
Phytophthora infestans [1]
  inhibition at 100 µg/mL: 84.2%

## C#CCNC(=O)[C@@H]1CCC(=O)N1
BV-2
  IC50: 6 µM
Staphylococcus aureus
  zone of inhibition at 2000 µg/mL: 6 mm
Bacillus thuringiensis
  zone of inhibition at 2000 µg/mL: 9 mm
[3]
  viability at 24 h: 89.5%

## NC(=O)[C@@H]1CCC(=O)N1
Ralstonia solanacearum
  zone of inhibition at 2000 µg/mL: 5.5 mm
Bacillus thuringiensis
  zone of inhibition at 2000 µg/mL: 8 mm
Phytophthora infestans [1]
  inhibition at 100 µg/mL: 13.6%

## N#Cc1ccccc1OC(=O)[C@@H]1CCC(=O)N1
Ralstonia solanacearum
  zone of inhibition at 2000 µg/mL: 7 mm
Phytophthora infestans [2]
  EC50: 9.62 µg/mL (≈ 41.8 µM)
Bacillus thuringiensis
  zone of inhibition at 2000 µg/mL: 14 mm
Phytophthora infestans [1]
  inhibition at 100 µg/mL: 98.3%

## O=C1CC[C@@H](C(=O)Nc2ccc(C(F)(F)F)cc2)N1
Bacillus thuringiensis
  zone of inhibition at 2000 µg/mL: 13 mm
Bacillus cereus
  zone of inhibition at 2000 µg/mL: 9.5 mm

## O=C1CC[C@@H](C(=O)Nc2ccccc2O)N1
Phytophthora infestans [1]
  inhibition at 100 µg/mL: 33.7%

## O=C1CC[C@@H](C(=O)Oc2ccc(Cl)cc2)N1
Phytophthora infestans [5]
  Ratio EC50: 7
Phytophthora infestans [2]
  EC50: 1.44 µg/mL (≈ 6.01 µM)
Phytophthora infestans [1]
  inhibition at 100 µg/mL: 98.1%

## CC(C)OC(=O)[C@@H]1CCC(=O)N1
Phytophthora infestans [1]
  inhibition at 100 µg/mL: 36.5%

## CCCCNC(=O)[C@@H]1CCC(=O)N1
Bacillus thuringiensis
  zone of inhibition at 2000 µg/mL: 7.5 mm
Phytophthora infestans [1]
  inhibition at 100 µg/mL: 17.8%

## CC(C)NC(=O)[C@@H]1CCC(=O)N1
Bacillus thuringiensis
  zone of inhibition at 2000 µg/mL: 10 mm
Bacillus cereus
  zone of inhibition at 2000 µg/mL: 5.5 mm

## Cc1cc(Cl)ccc1OC(=O)[C@@H]1CCC(=O)N1
BV-2
  IC50: 19.4 µM
Phytophthora infestans [1]
  inhibition at 100 µg/mL: 39.8%
[3]
  viability at 24 h: 91.1%

## CC(C)(C)NC(=O)[C@@H]1CCC(=O)N1
Bacillus cereus
  zone of inhibition at 2000 µg/mL: 12 mm

## CN(C)C(=O)[C@@H]1CCC(=O)N1
Phytophthora infestans [1]
  inhibition at 100 µg/mL: 44.3%

## CN1CCN(C(=O)[C@@H]2CCC(=O)N2)CC1
Bacillus cereus
  zone of inhibition at 2000 µg/mL: 7 mm

## Cc1ccccc1OC(=O)[C@@H]1CCC(=O)N1
Phytophthora infestans [1]
  inhibition at 100 µg/mL: 48.6%

## CCCOC(=O)[C@@H]1CCC(=O)N1
Phytophthora infestans [2]
  EC50: 12.4 µg/mL (≈ 72.6 µM)
Phytophthora infestans [1]
  inhibition at 100 µg/mL: 95.1%

## CC(C)COC(=O)[C@@H]1CCC(=O)N1
Phytophthora infestans [1]
  inhibition at 100 µg/mL: 64.9%

## CCOC(=O)c1ccccc1OC(=O)[C@@H]1CCC(=O)N1
Ralstonia solanacearum
  zone of inhibition at 2000 µg/mL: 5.5 mm
Phytophthora infestans [2]
  EC50: 16.4 µg/mL (≈ 59.2 µM)
[4]
  zone of inhibition at 2000 µg/mL: 11 mm
Staphylococcus aureus
  zone of inhibition at 2000 µg/mL: 6.5 mm
Bacillus thuringiensis
  zone of inhibition at 2000 µg/mL: 13 mm
Phytophthora infestans [1]
  inhibition at 100 µg/mL: 98.2%

## Cc1ccc(C(C)C)c(OC(=O)[C@@H]2CCC(=O)N2)c1
Phytophthora infestans [1]
  inhibition at 100 µg/mL: 13.2%

## CO/C=C(/C(=O)OC)c1ccccc1Oc1cc(Oc2ccccc2C#N)ncn1 [AZOXYSTROBIN]
Phytophthora infestans [2]
  EC50: 1.98 µg/mL (≈ 4.91 µM)
Phytophthora infestans [1]
  inhibition at 100 µg/mL: 99.2%

## CC1(C)S[C@@H]2[C@H](NC(=O)Cc3ccccc3)C(=O)N2[C@H]1C(=O)O [PENICILLIN G SODIUM]
Ralstonia solanacearum
  zone of inhibition at 2000 µg/mL: 24 mm
[4]
  zone of inhibition at 2000 µg/mL: 28 mm
Staphylococcus aureus
  zone of inhibition at 2000 µg/mL: 28 mm
Bacillus thuringiensis
  zone of inhibition at 2000 µg/mL: 27 mm
Bacillus cereus
  zone of inhibition at 2000 µg/mL: 25 mm

## O=C1CC[C@@H](C(=O)Oc2ccc(O)cc2)N1 [PIDOBENZONE]
Ralstonia solanacearum
  zone of inhibition at 2000 µg/mL: 7 mm
PC-12
  Activity: 15.443%
BV-2
  IC50: 4.5 µM
Staphylococcus aureus
  zone of inhibition at 2000 µg/mL: 6 mm
[3]
  viability at 24 h: 92.6%
Bacillus cereus
  zone of inhibition at 2000 µg/mL: 12 mm

## O=C1CC[C@@H](C(=O)O)N1 [PIDOLIC ACID]
Ralstonia solanacearum
  zone of inhibition at 2000 µg/mL: 7.5 mm
Phytophthora infestans [6]
  EC50: 9.48 µg/mL (≈ 73.4 µM)
Phytophthora infestans [2]
  EC50: 7.85 µg/mL (≈ 60.8 µM)
Bacillus thuringiensis
  zone of inhibition at 2000 µg/mL: 17.5 mm
[7]
  EC50: 10.8 µg/mL (≈ 83.8 µM)
Phytophthora infestans [1]
  inhibition at 100 µg/mL: 98.8%

## O=c1c(O)c(-c2ccc(O)c(O)c2)oc2cc(O)cc(O)c12 [QUERCETIN]
BV-2
  IC50: 4.3 µM
[3]
  viability at 24 h: 99.5%
